In ChEMBL document CHEMBL1153859, “Analogs of JHU75528, a PET ligand for imaging of cerebral cannabinoid receptors (CB1): development of ligands with optimized lipophilicity and binding affinity” (Eur J Med Chem, 2009):
Calls of active or inactive are those of the source. The calls are words filed in the database; no cut-off is given here.

Columns and labels:
[1] = target: T1, Cannabinoid receptor 1 (Homo sapiens, UniProt P21554); experiment: biochemical; type: cell-based, HEK293
[2] = Octanol-phosphate buffer partition coefficient, log D at pH 7.4 by shake-flask method; type: physicochemical
How it was run: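 Octanol/phosphate buffer (pH 7.4) partition by conventional shake-flask; logD7.4 reported as mean ± S.D. of independent assays.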

[3] = system: Mus musculus; experiment: Binding affinity to CB1 receptor in CD1 mouse brainstem at 200 uCi, iv after 60 mins in presence of rimonabant; type: functional, organism-based; conditions: tested as the 11C-labelled form
How it was run: (§1)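 Controls got vehicle. 15 min later [11C] tracer (~7.4 MBq, ~200 μCi; ~300 GBq/μmol) was given i.v.; n=3 per group. Brains were harvested at 60 min and regions dissected on ice, then γ-counted against injectate standards as %ID/g tissue. Single-factor ANOVA, p ≤ 0.05.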

[4] = system: Mus musculus; experiment: Binding affinity to CB1 receptor in CD1 mouse hippocampus at 200 uCi, iv after 60 mins in presence of rimonabant; type: functional, organism-based; conditions: tested as the 11C-labelled form
How it was run: as §1

[5] = target: Cannabinoid receptor 1 (Mus musculus) (UniProt P47746); experiment: Antagonist activity at CB1 receptor in C57/BL6 mouse striatum assessed as blockade of WIN-55212-2 induced inhibition of glutamate release at 3 uM by electrophysiology; type: functional, tissue-based
Chain of Cannabinoid receptor 1 (Mus musculus) (P47746 whole entry): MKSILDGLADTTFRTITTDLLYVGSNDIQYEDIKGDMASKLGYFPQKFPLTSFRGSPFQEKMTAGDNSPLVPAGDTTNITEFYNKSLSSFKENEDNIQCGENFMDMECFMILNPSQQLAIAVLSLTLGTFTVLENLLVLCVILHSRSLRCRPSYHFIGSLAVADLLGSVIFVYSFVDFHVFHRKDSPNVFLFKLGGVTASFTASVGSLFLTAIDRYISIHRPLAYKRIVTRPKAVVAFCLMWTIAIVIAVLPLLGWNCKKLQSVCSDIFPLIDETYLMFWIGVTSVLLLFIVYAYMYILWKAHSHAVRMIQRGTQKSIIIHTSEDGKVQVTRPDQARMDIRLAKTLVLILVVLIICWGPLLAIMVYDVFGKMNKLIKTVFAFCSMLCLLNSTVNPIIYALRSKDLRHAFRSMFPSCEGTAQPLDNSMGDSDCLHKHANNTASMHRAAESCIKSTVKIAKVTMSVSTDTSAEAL

[6] = system: Cannabinoid receptor 1 (Macaca mulatta); experiment: Binding affinity to Rhesus monkey CB1 receptor assessed as binding potential; conditions: tested as the 11C-labelled form
[7] = target: T1, Cannabinoid receptor 1; experiment: Binding affinity to human CB1 receptor assessed as binding potential

T1 sequence (P21554 whole entry): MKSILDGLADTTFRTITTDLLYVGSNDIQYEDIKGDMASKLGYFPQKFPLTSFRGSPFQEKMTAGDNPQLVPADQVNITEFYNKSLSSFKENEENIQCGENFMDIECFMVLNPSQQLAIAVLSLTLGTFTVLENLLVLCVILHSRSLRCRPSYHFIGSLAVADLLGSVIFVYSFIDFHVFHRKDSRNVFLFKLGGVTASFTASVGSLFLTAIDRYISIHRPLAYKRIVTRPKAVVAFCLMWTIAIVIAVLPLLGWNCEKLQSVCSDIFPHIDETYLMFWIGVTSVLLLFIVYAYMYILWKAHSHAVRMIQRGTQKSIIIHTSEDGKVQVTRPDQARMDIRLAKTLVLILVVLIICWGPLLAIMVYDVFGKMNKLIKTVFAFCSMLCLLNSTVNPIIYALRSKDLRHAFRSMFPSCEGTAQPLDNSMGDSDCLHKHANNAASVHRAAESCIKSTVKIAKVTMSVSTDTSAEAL

| Structure (SMILES) | Ki [1] | logD [2] | further results |
| --- | --- | --- | --- |
| N#Cc1c(C(=O)NN2CCOCC2)nn(-c2ccc(Cl)cc2Cl)c1-c1ccc(I)cc1 | 0.131 µM | 3.2 |  |
| COc1ccc(-c2c(C#N)c(C(=O)NN3CCCC3)nn2-c2ccc(Cl)cc2Cl)cc1 | 0.002 µM |  | Activity [3]: Active; Activity [4]: inactive |
| COc1ccc(-c2c(C(N)=O)c(C(=O)NN3CCCCC3)nn2-c2ccccc2Br)cc1 | > 10 µM | 2.5 |  |
| N#Cc1c(C(=O)NN2CCCCC2)nn(-c2ccc(Cl)cc2Cl)c1-c1ccc(Br)cc1 | 0.014 µM | 3.7 |  |
| N#Cc1c(C(=O)NN2CCCCC2)nn(-c2ccc(Cl)cc2Cl)c1-c1ccc(OCF)cc1 | 0.0103 µM | 2.9 |  |
| COc1ccc(-c2c(C#N)c(C(=O)NN3CCCCC3)nn2-c2ccc(Cl)cc2Cl)cc1 [JHU-75528] | 0.011 µM |  | Activity [5]: Active; Activity [6]: 0.6 |
| Cc1c(C(=O)NN2CCOCC2)nn(-c2ccc(Cl)cc2Cl)c1-c1ccc(I)cc1 |  |  | Activity ([7]; tested as the 123I-labelled form): 0.21; Activity ([7]; tested as the 124I-labelled form): 0.37 |
| N#Cc1c(C(=O)NN2CCCCC2)nn(-c2ccc(Cl)cc2Cl)c1-c1ccc(I)cc1 | 0.033 µM | 3.9 |  |
| N#Cc1c(C(=O)NN2CCCCC2)nn(-c2ccc(Cl)cc2Cl)c1-c1ccc(Cl)cc1 | 0.024 µM | 3.5 |  |
| COc1ccc(-c2c(C#N)c(C(=O)NN3CCCCC3)nn2-c2ccc(F)cc2Cl)cc1 | 0.013 µM | 2.8 |  |
| COc1ccc(-c2c(C#N)c(C(=O)NN3CCCCC3)nn2-c2ccccc2Br)cc1 | 0.0047 µM | 3.4 |  |
| COc1ccc(-c2c(C#N)c(C(=O)NN3CCCCC3)nn2-c2ccc(F)cc2Br)cc1 | 0.032 µM | 2.9 |  |
| CCCCCCC(C)(C)c1cc(O)c2c(c1)OC(C)(C)[C@@H]1CC=C(CO)C[C@@H]21 | 0.0015 µM |  |  |
| N#Cc1c(C(=O)NN2CCOCC2)nn(-c2ccc(Cl)cc2Cl)c1-c1ccc(Br)cc1 | > 1 µM | 3.1 |  |
